Assay outcomes (PubChem)
The entries come from a sample that favours hits as a whole.
L major viab: Leishmania major promastigote growth inhibition, primary screen; 200,000 compounds, 9% hits; inhibition, % at 10 µM; Leishmania major promastigotes, resazurin fluorescence viability; AID 1063, 2008; in the data active = inhibition above about 50%;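 note: promastigotes grown with compound for 44 hours at 28 °C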
Calb FLC: C. albicans growth inhibition with fluconazole, primary screen, CaCi-2 strain, Alamar Blue fluorescence; growth inhibition, % (no concentration beside the values); 300,000 compounds, 0.57% hits; C. albicans CaCi-2 + fluconazole, 48 h; AID 1979, 2009;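 active = growth inhibition above about 58% in most replicates, limit read from the data, passing the limit was not always enough; inconclusive = exactly half the replicates above a set limit; inactive = most replicates below a set limit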;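 note: all wells also contain fluconazole at 8 µg/ml as a sub-toxic cotreatment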
PolyA inh: polyadenylation inhibitors in yeast reporter cells, primary screen, luminescence, S. cerevisiae; 300,000 compounds, 0.02% hits; activity score, % at 12 µM; S. cerevisiae SKY197-pL101 polyadenylation reporter, beta-gal luminescence; efflux-impaired pdr1/pdr3 knockout yeast; score 100 = 6 SD above DMSO;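 active = lowest replicate activity score at least 50, where 100 means six control SD above control mean; inconclusive = lowest score under 50 but half or more replicates reach 50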;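 note: yeast exposed to compound for 9 h at 30 °C; higher score means more reporter readthrough which indicates perturbed polyadenylation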
NLRP3 yeast inh: NALP3 inflammasome inhibitors in reconstituted yeast, primary screen, luminescence, uHTS. Yeast reconstituted NLRP3/ASC/caspase-1, beta-gal luminescence, 24 h. AID 2825, 2010. inhibition, % at 10 µM. 330,000 compounds, 0.39% hits;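 active = inhibition of 50% or more; inactive = inhibition below 50%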
NALP1 yeast inh: NALP1 inflammasome inhibitors in reconstituted yeast, colorimetric, S. cerevisiae, triplicate retest; inhibition, % at 10 µM; S. cerevisiae NALP1/ASC/caspase-1 growth, X-gal OD620, 72 h; 280,000 compounds, 0.61% hits; in the data active = inhibition mostly above about 24%, no sharp cut-off; inactive = mostly below about 32%
T cruzi inh: inhibitors of intracellular T. cruzi growth, primary screen, luminescence, NIH3T3 host cells. T. cruzi beta-gal in NIH3T3, 90 h. inhibition, % (test concentration not listed). 300,000 compounds, 1.4% hits;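 active = mean inhibition across valid replicates above about 55%, limit read from the data; inconclusive = mean below that limit but half or more replicates reach it; inactive = mean below it, under half of replicates reach it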;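 note: signal also drops with host cell toxicity which is not excluded here; higher percent means less beta-gal luminescence so fewer parasites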
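Read-out: Parasite load inhibition, % | Test system: Mouse NIH/3T3 fibroblasts infected with β-gal-expressing T. cruzi Tulahuen C4 | Amount: 5,000 cells/well | Medium: DMEM, 2% fetal bovine serum | Signal: GalScreen β-gal luminescence, detergent lysis, 60 min | Timing: 3 h attach, ≥90 h co-culture | Also added: Tulahuen C4 trypomastigotes, 5000/well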
Numbers stand for hits.

For O=C(Cn1cccn1)N1CCCC(Nc2ccc(F)c(F)c2)C1 (stereo not given) the results were Calb FLC inactive, PolyA inh inactive, NLRP3 yeast inh inactive, NALP1 yeast inh inactive and T cruzi inh inactive.
COc1ccc(-n2c(C)cc(-c3cn4cccc(C)c4n3)c2C)cc1 was read as L major viab 63, Calb FLC inactive, PolyA inh inactive, NLRP3 yeast inh inactive, NALP1 yeast inh inactive and T cruzi inh inactive.
`CC(C)(C)C(=O)Nc1c(Cl)cccc1OC(F)(F)F` gave Calb FLC inactive, PolyA inh inactive, NLRP3 yeast inh inactive, NALP1 yeast inh inactive and T cruzi inh inactive.
`CCn1c(SCC(=O)NCCc2ccccc2)nc2sc3c(c2c1=O)CCN(C)C3` gave Calb FLC inactive, PolyA inh inactive, NLRP3 yeast inh inactive and NALP1 yeast inh inactive.
`Cc1ccc(CNC(=O)CN2C(=O)NC(C)(c3ccccc3Cl)C2=O)cc1` (stereo not given) gave Calb FLC inactive, PolyA inh inactive, NLRP3 yeast inh inactive, NALP1 yeast inh inactive and T cruzi inh inactive.
For COc1ccc(N2CCN(CC(O)COc3ccc(C)cc3C)CC2)cc1 (stereo not given) the results were Calb FLC inactive, PolyA inh inactive, NLRP3 yeast inh inactive, NALP1 yeast inh inactive and T cruzi inh inactive.
Screening Cc1ccc(/C=C2/NC(=O)N(Cc3ccccc3)C2=O)s1 returned L major viab 73, Calb FLC inactive, PolyA inh inactive, NLRP3 yeast inh inactive, NALP1 yeast inh inactive and T cruzi inh inactive.
Screening COc1cccc(-c2cc(C(=O)NCc3ccco3)no2)c1 returned L major viab inactive, Calb FLC inactive, PolyA inh inactive, NLRP3 yeast inh inactive, NALP1 yeast inh 29 and T cruzi inh inactive.
`Cc1nc(Nc2ccc(C(=O)O)cc2)nc(Nc2ccc(C(=O)O)cc2)c1[N+](=O)[O-]` gave L major viab inactive, Calb FLC inactive, PolyA inh inactive, NLRP3 yeast inh inactive, NALP1 yeast inh inactive and T cruzi inh inactive.
CO/N=C/c1ccc(N2CCN(C(=O)c3ccc(C)cc3)CC2)c([N+](=O)[O-])c1 was read as L major viab inactive, Calb FLC 109, PolyA inh inactive, NLRP3 yeast inh inactive, NALP1 yeast inh inactive and T cruzi inh inactive.
Screening O=c1c([N+](=O)[O-])c(N2CCCCC2)c2ccccc2n1-c1ccccc1 returned L major viab inactive, Calb FLC inactive, PolyA inh inactive, NLRP3 yeast inh inactive, NALP1 yeast inh 36 and T cruzi inh inactive.
O=C(Cc1cccc2ccccc12)N1CCCc2ccccc21 was read as L major viab inactive, Calb FLC inactive, PolyA inh inactive, NLRP3 yeast inh inactive, NALP1 yeast inh inactive and T cruzi inh inactive.
For CCN1C(=O)CC(N2CCN(CC(=O)NC(C)C)CC2)C1=O (stereo not given) the results were L major viab inactive, Calb FLC inactive, PolyA inh inactive, NLRP3 yeast inh inactive, NALP1 yeast inh inactive and T cruzi inh inactive.
Screening COc1cccc(C(=O)/C=C/c2ccc(N3CCCCC3)c([N+](=O)[O-])c2)c1 returned L major viab inactive, Calb FLC inactive, PolyA inh inactive, NLRP3 yeast inh inactive, NALP1 yeast inh inactive and T cruzi inh inactive.
Screening COc1cc(/C=N/O)ccc1OCc1ccc(Cl)cc1 returned L major viab inactive, Calb FLC inconclusive, PolyA inh inactive, NLRP3 yeast inh inactive, NALP1 yeast inh inactive and T cruzi inh inactive.
CCN(CC)CC#CCOC(c1ccccc1)c1ccccc1 was read as L major viab 98.5, Calb FLC inactive, PolyA inh inactive, NLRP3 yeast inh inactive, NALP1 yeast inh inactive and T cruzi inh inactive.
For OCCCN1CCN(CCOc2ccccc2-c2ccccc2)CC1 the results were L major viab inactive, Calb FLC inactive, PolyA inh inactive, NLRP3 yeast inh inactive, NALP1 yeast inh inactive and T cruzi inh inactive.
`O=C1COc2ccc(C(=O)CSc3nc4ccccc4c(=O)n3-c3ccc(Cl)c(Cl)c3)cc2N1` gave L major viab inactive, Calb FLC inactive, PolyA inh inactive, NLRP3 yeast inh inactive, NALP1 yeast inh inactive and T cruzi inh inactive.
OCCN1CCN(c2ncnc3ccc(Br)cc23)CC1 was read as L major viab inactive, Calb FLC inactive, PolyA inh inactive, NLRP3 yeast inh inactive, NALP1 yeast inh 32.2 and T cruzi inh inactive.
CCOC(=O)C(Oc1ccc2c(-c3ccccc3)cc(=O)oc2c1C)c1ccccc1 (stereo not given) was read as L major viab 100, Calb FLC inactive, PolyA inh inactive, NLRP3 yeast inh inactive, NALP1 yeast inh inactive and T cruzi inh inactive.
`COc1ccccc1CN1C[C@@H]2C[C@@H](c3ccc4nsnc4c3)N3CCC[C@@]23C1=O` gave L major viab 67, Calb FLC inactive, PolyA inh inactive, NLRP3 yeast inh inactive, NALP1 yeast inh inactive and T cruzi inh inactive.
For O=C1c2ccccc2C(=O)N1CCCCN(C(=O)c1ccco1)c1ccc(Cl)cc1 the results were L major viab inactive, Calb FLC inactive, PolyA inh inactive, NLRP3 yeast inh inactive, NALP1 yeast inh inactive and T cruzi inh inactive.
For COCCCNCCCCOc1ccc(Br)cc1C the results were L major viab 99, Calb FLC inactive, PolyA inh inactive, NLRP3 yeast inh inactive, NALP1 yeast inh inactive and T cruzi inh inactive.
`CCC1(c2ccc(Cl)cc2)NC(=O)N(CC(=O)N2CCN(C(=O)c3ccco3)CC2)C1=O` (stereo not given) gave NLRP3 yeast inh inactive.
O=C(O)c1ccc(Cl)c(S(=O)(=O)NC(Cc2ccccc2)C(=O)O)c1 (stereo not given) was read as L major viab inactive, Calb FLC inactive, PolyA inh inactive, NLRP3 yeast inh inactive, NALP1 yeast inh inactive and T cruzi inh inactive.
For O=C(c1ccc(Br)c([N+](=O)[O-])c1)N1CCN(Cc2ccccc2)CC1 the results were Calb FLC inactive, PolyA inh inactive, NLRP3 yeast inh inactive, NALP1 yeast inh inactive and T cruzi inh inactive.
`O=C(Nc1ccc(-c2cc3ccccc3oc2=O)c(Cl)c1)c1cccnc1` gave L major viab inactive, Calb FLC inactive, PolyA inh inactive, NLRP3 yeast inh inactive, NALP1 yeast inh 33.4 and T cruzi inh inactive.
Screening Cc1cccn2c(=O)c3cc(C(=O)NCCN4CCOCC4)c(=N)n(CCN4CCOCC4)c3nc12 returned Calb FLC inactive, PolyA inh inactive, NLRP3 yeast inh inactive, NALP1 yeast inh inactive and T cruzi inh inactive.
COc1ccc(S(=O)(=O)N2CCCC(C(=O)Nc3cccc(C(C)=O)c3)C2)cc1 (stereo not given) was read as L major viab 58, Calb FLC inactive, PolyA inh inactive, NLRP3 yeast inh inactive, NALP1 yeast inh inactive and T cruzi inh inactive.
For O=C1N[C@@H](Cc2ccccc2)C(=O)N2[C@H]1C[C@]1(Br)c3ccccc3N(S(=O)(=O)c3ccc(F)cc3)[C@H]21 the results were Calb FLC inactive, PolyA inh inactive, NLRP3 yeast inh inactive and T cruzi inh inactive.
For Nc1ccccc1SC1CC(=O)N(Cc2ccccc2)C1=O (stereo not given) the results were L major viab inactive, Calb FLC inactive, PolyA inh inactive, NLRP3 yeast inh inactive, NALP1 yeast inh inactive and T cruzi inh inactive.
Cc1ccc(CN2CCN(CCCc3ccccc3)CC2CCO)cc1 (stereo not given) was read as L major viab 86.7, Calb FLC inactive, PolyA inh inactive, NLRP3 yeast inh inactive, NALP1 yeast inh inactive and T cruzi inh inactive.
`CCCCOc1ccc(Br)cc1/C(C)=N/NC1=NCCN1` gave L major viab 101, Calb FLC inactive, PolyA inh inactive, NLRP3 yeast inh inactive, NALP1 yeast inh inactive and T cruzi inh inactive.
